The species named for series [1] is Mus musculus. Nature of the series: Mean survival time when 0.3x10E-6 viable cells were injected and challenge performed 15 days after injection of photoinactivated cells. The settings on record: in vivo, 360 h. The series is classed as ADME, organism-based. The method, boiled down: (§1)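 Mice, groups of 10, primed by ip injection of 5 × 10^6 Ehrlich cells. Before injection, these cells were photoinactivated with UVA light (2.7 kJ m-2) in the presence of 2 μM drug. Viable untreated Ehrlich cells were given later as the tumor challenge, at varying cell numbers and times after priming. Mortality (%) and mean survival time (days) were recorded.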

For series [2], the species on record is Mus musculus. Nature of the series: Mean survival time when 0.3x10E-6 viable cells were injected and challenge performed 21 days after injection of photoinactivated cells. Type of series: ADME, organism-based. The following applies: in vivo, 504 h. The method, boiled down:
as §1

For series [3], the species on record is Mus musculus. Description: Percent mortality observed when 1x10E-6 viable cells were injected and challenge performed 21 days after injection of photoinactivated cells. The series is classed as ADME, organism-based. The following applies: in vivo, 504 h. The method, boiled down:
as §1

A short description of series [4]: Antiproliferative effect on DNA synthesis of mammalian cells upon UVA irradiation. Type of series: functional. The settings on record: light or radiation study, read-out: ID50. The method, boiled down: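 Ehrlich cells, DNA synthesis inhibition. Cells held with 2 µM drug and exposed to graded UVA doses. ID50 is the UVA dose (kJ m-2) giving 50% inhibition, calculated by probit analysis, pooled from several experiments.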

Series [5] is filed under the species Mus musculus. Description: Percent mortality observed when 0.3x10E-6 viable cells were injected and challenge performed 15 days after injection of photoinactivated cells. The series is classed as organism-based. The settings on record: in vivo, 360 h. The gist of the method:
as §1

Series [6] is filed under the species Mus musculus. Nature of the series: Percent mortality observed when 4x10E-6 viable cells were injected and challenge performed 21 days after injection of photoinactivated cells. The settings on record: in vivo, 504 h. Type of series: ADME, organism-based. The gist of the method:
as §1

The species entered for series [7] is Mus musculus. Nature of the series: Percent mortality observed when 0.3x10E-6 viable cells were injected and challenge performed 8 days after injection of photoinactivated cells. Type of series: ADME, organism-based. The settings on record: in vivo, 192 h. The method, boiled down: as §1
Series [8] is filed under the species Mus musculus. Description: Mean survival time when 0.3x10E-6 viable cells were injected and challenge performed 8 days after injection of photoinactivated cells. Type of series: ADME, organism-based. The settings on record: in vivo, 192 h. The method, boiled down: as §1
Series [9] is described as follows: Antiproliferative effect on clonal growth of mammalian cells upon UVA irradiation. Type of series: functional. The settings on record: light or radiation study, read-out: ID50. The gist of the method:
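CHO cells, clonal growth (colony-forming) inhibition. Cells given graded UVA doses in the presence of 2 µM drug. Reported ID50 is the UVA dose (kJ m-2) producing 50% inhibition, derived by probit analysis over several experiments.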

The species named for series [10] is Mus musculus. Description: Mean survival time when 4x10E-6 viable cells were injected and challenge performed 21 days after injection of photoinactivated cells. The series is classed as ADME, organism-based. The following applies: in vivo, 504 h. The gist of the method:
as §1

For series [11], the species on record is Mus musculus. Description: Mean survival time when 1x10E-6 viable cells were injected and challenge performed 21 days after injection of photoinactivated cells. Type of series: ADME, organism-based. The following applies: in vivo, 504 h. The method, boiled down:
as §1

The species entered for series [12] is Mus musculus. Description: Percent mortality observed when 0.3x10E-6 viable cells were injected and challenge performed 21 days after injection of photoinactivated cells. Type of series: organism-based. The following applies: in vivo, 504 h. The method, boiled down:
as §1

Consider `Cc1cc2c(o1)c(C)cc1c(CO)cc(=O)n(C)c12`, for which the Mean survival time in the series listed under Mus musculus [1] is 25 days; in the series listed under Mus musculus [2], greater than 60 days; in the series filed under Mus musculus [8], 21.3 days; in the series listed under Mus musculus [10], 15.8 days; in the series filed under Mus musculus [11], 10.6 days. In addition, the Mortality in the series listed under Mus musculus [3] worked out at 30%; in the series listed under Mus musculus [5], 35%; in the series listed under Mus musculus [6] it was 100%; in the series filed under Mus musculus [7] it was 70%; in the series listed under Mus musculus [12], 0%. Also, the IC50 in series [4] stood at 0.65 kJ m-2; in series [9], 0.02 kJ m-2.

On to `COc1c2occc2cc2ccc(=O)oc12` [METHOXSALEN], for which the IC50 amounted to 36.6 kJ m-2 in [4] and 0.84 kJ m-2 in series [9].
